Assay results reported in ChEMBL document CHEMBL1142683, “Multivariate design, synthesis, and biological evaluation of peptide inhibitors of FimC/FimH protein-protein interactions in uropathogenic Escherichia coli” (J Med Chem, 2005).

How the values were obtained:
Escherichia coli [1] = assay: Inhibition of FimC/FimH pilus assembly complex formation in Escherichia coli at 200 uM
Procedure, shortened: (§1)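 Competitive ELISA: FimC chaperone coated overnight at 4 °C in PBS pH 7.4, blocked with 3% BSA-PBS 1 h RT. Peptide in DMSO (0.5, 2.5 or 10 nmol; 10, 50, 200 µM) plus FimH (1 pmol, in 3 M urea/MES pH 6.8) 45 min RT. Bound FimH detected with mouse anti-FimH, then alkaline phosphatase anti-mouse IgG, p-nitrophenyl phosphate 1 h dark; A405. DMSO positive control. % inhibition, mean of four replicates.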

Escherichia coli [2] = assay: Inhibition of FimC/FimH pilus assembly complex formation in Escherichia coli at 50 uM; procedure, shortened: as §1
Escherichia coli [3] = assay: Inhibition of FimC/FimH pilus assembly complex formation in Escherichia coli at 10 uM; procedure, shortened: as §1

Row | Substance | inhibition (Escherichia coli [1]) [%] | inhibition (Escherichia coli [2]) [%] | inhibition (Escherichia coli [3]) [%]
1 | H-LVGKSHLIS-OH | 5 | 0 | 1
2 | H-KGFQLDLIS-OH | 8 | 9 | -7
3 | H-KDLASTLIS-OH | 3 | 11 | 16
4 | H-KFGDLASIS-OH | 7 | 1 | 4
5 | H-LTFDGTWIS-OH | 10 | 7 | 0
6 | H-NKGTSDWIS-OH | 10 | 8 | 3
7 | H-TTFTSLSIS-OH | 48 | 35 | 19
8 | H-AVLASAWIS-OH | 18 | 8 | 0
9 | H-NGLQGASIS-OH | 24 | 19 | 10
10 | H-NDLKGLFIS-OH | 14 | 12 | 10
11 | H-AKGDLLLIS-OH | 14 | 13 | 3
12 | H-TDGQLLWIS-OH | 4 | 1 | -8
13 | H-DSTITIRGY-OH | 28 | 14 | -1
14 | H-LGSAFLFIS-OH | 40 | 29 | 19
15 | H-TVLDFDFIS-OH | 5 | 6 | 3

Results, then the substance that gave them:

Row | inhibition (Escherichia coli [1]) [%] | inhibition (Escherichia coli [2]) [%] | inhibition (Escherichia coli [3]) [%] | Substance
16 | 0 | 9 | 12 | H-ATSFGHWIS-OH
17 | -2 | -1 | -3 | H-AGGTGTFIS-OH
18 | 29 | 17 | 20 | H-KVSFGLFIS-OH
19 | 3 | 17 |  | H-TGGAGALIS-OH
20 | 37 | 25 | 10 | H-LDSTLAFIS-OH
21 | 15 | 11 | 2 | H-NTGALDSIS-OH
22 | 44 | 30 | 18 | H-NVSTLHLIS-OH
23 | 2 | -3 | 2 | H-NGFKFTWIS-OH
24 | 4 | 7 | 17 | H-NTGQFAFIS-OH
25 | 50 | 32 | 18 | H-NTLQLALIS-OH
26 | 26 | 16 | 2 | H-ADFFFHSIS-OH
27 | 39 | 22 | 8 | H-KKLKLHFIS-OH
28 | 3 | 1 | -3 | H-GGTVHFKGG-OH
29 | 1 | 0 | -1 | H-NFFAGHFIS-OH
30 | -6 | -9 | -5 | H-AFSKSDFIS-OH
31 | 12 | 19 | 3 | H-NGSDSHFIS-OH
32 | 40 | 23 | 7 | H-NTLQLAIIS-OH
